This assay concerns HEK293 CYP11A1 promoter CAT reporter, ELISA absorbance. In words: CYP11A1 reporter increase in DAX-1/SF-1 cells – cell-based, absorbance, CAT reporter, HEK293, counter-screen for DAX1 inhibitor project, late-stage follow-up (AID 624313). Conditions: at 100 µM (top of the series). The method in brief:
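Material – HEK293 cells carrying DAX-1, SF-1 and CYP11A1-promoter CAT reporter plasmids · Compound – three doses, 1:2 steps from 100 µM · Detection – colorimetric enzyme immunoassay of CAT protein, absorbance · Evaluation – CAT signal relative to DMSO-treated wells · Controls – pSG5 empty-vector positive control, DMSO reference · Replicates – each dose tested in triplicate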
On the technique in general: The purpose of a counterscreen is to sort out artefacts and off-target activity.

The text below walks through data of PubChem BioAssay AID624313 (The Scripps Research Institute Molecular Screening Center, 2012).

Active and inactive are the calls of the source.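 The calls were made as follows: active = reporter absorbance over solvent-only wells above 1.25 at every tested dose; inactive = the rest.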

On to `Cn1c(=O)n(C)c2cc(C(=O)Nc3ccc4c(c3)OCCO4)ccc21`, for which the relative activity ratio was 0.27 (inactive).
On to `Cn1c(=O)n(C)c2cc(C(=O)Nc3ccc4c(c3)OCO4)ccc21`, for which the relative activity ratio is 0.52 (inactive).
